Reference: ChEMBL document CHEMBL1130152, “7-spirobenzocyclohexyl derivatives of naltrexone, oxymorphone, and hydromorphone as selective opioid receptor ligands” (J Med Chem, 1997)

What was measured:
Cavia porcellus [1] = species: Cavia porcellus; experiment: Agonist activity expressed as inhibitory concentration against contraction of electrically stimulated guinea pig ileum; assay type: functional
Summary of the method: (§1)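 Electrically stimulated smooth muscle: longitudinal muscle of guinea pig ileum (GPI) and mouse vas deferens (MVD). Inhibition of contraction was measured for ligands acting as full agonists, and potency was given as IC50 (nM). Three or more replicate determinations were run per compound.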

Mus musculus [2] = species: Mus musculus; experiment: Agonist activity expressed as inhibitory concentration against contraction of electrically stimulated mouse vas deferens; assay type: functional; summary of the method: as §1
[3] = target: Kappa-type opioid receptor (Mus musculus, UniProt P33534); experiment: Inhibition of [3H]U-69593 binding to Opioid receptor kappa 1 from mouse brain membranes.
Kappa-type opioid receptor, sequence (P33534 whole entry): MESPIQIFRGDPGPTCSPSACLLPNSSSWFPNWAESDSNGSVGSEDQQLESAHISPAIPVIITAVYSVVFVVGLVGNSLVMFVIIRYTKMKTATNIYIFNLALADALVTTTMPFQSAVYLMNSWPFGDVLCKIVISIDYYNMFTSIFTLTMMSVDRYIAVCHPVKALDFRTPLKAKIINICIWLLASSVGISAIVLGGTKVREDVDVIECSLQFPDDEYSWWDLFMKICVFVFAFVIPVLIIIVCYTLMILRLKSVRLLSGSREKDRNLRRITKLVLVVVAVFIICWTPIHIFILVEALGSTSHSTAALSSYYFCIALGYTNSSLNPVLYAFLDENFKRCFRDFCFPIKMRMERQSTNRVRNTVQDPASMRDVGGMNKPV
Summary of the method: (§2)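 Competition binding of test ligands against tritiated radioligands on mouse brain membranes; the μ site used [3H]DAMGO. IC50 was converted to Ki by the Cheng-Prusoff equation using radioligand concentration and KD. Values are arithmetic means of at least 3 determinations, ±SEM.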

[4] = target: Delta-type opioid receptor (Mus musculus, UniProt P32300); experiment: Inhibition of [3H]-NTI binding to Opioid receptor delta 1 from mouse brain membranes.; summary of the method: as §2
Delta-type opioid receptor, sequence (P32300 whole entry): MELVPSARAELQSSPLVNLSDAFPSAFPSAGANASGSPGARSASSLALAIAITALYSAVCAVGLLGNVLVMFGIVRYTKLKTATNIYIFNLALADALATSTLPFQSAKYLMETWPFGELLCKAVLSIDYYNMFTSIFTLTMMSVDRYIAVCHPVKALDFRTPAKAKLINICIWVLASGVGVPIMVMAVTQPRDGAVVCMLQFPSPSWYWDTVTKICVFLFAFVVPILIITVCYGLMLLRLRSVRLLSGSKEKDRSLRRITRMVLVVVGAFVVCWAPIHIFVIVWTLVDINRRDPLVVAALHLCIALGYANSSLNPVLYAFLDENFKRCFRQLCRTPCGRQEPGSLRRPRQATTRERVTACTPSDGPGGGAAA

Mu-type opioid receptor = Mu-type opioid receptor (Mus musculus, UniProt P42866); experiment: Inhibition of [3H]DAMGO binding to Opioid receptor mu 1 from mouse brain membranes.; summary of the method: as §2
Mu-type opioid receptor, sequence (P42866 whole entry): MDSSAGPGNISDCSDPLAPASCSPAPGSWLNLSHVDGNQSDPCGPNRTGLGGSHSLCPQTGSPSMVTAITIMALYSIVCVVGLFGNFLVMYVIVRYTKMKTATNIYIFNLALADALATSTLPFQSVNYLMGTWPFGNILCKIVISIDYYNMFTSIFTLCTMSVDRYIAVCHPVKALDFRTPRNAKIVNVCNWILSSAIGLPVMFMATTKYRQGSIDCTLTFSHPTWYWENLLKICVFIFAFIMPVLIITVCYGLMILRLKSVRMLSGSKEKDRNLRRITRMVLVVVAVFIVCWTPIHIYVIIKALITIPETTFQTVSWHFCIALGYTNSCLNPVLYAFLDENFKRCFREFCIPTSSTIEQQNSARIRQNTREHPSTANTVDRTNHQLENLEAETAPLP

Cavia porcellus [5] = species: Cavia porcellus; experiment: Agonist activity expressed as percent inhibition of contraction of electrically stimulated guinea pig ileal longitudinal muscle at a concentration of 1 uM; assay type: functional, Muscle tissue
Summary of the method: (§3)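 Electrically stimulated GPI longitudinal muscle or MVD preparations. Ligands that were not full agonists were tested at 1 µM. Inhibition of contraction was expressed as a percentage of the maximal response. Three or more replicate determinations were run per compound.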

Mus musculus [6] = species: Mus musculus; experiment: Agonist activity expressed as percent inhibition of contraction of electrically stimulated mouse vas deferens at a concentration of 1 uM; assay type: functional; summary of the method: as §3

SMILES: CN1CCC23c4c5ccc(O)c4O[C@H]2C(=O)[C@@]2(CCc4ccccc4C2)C[C@@]3(O)C1C5 (stereo not given in full)
- IC50 (Cavia porcellus [1]): 183 nM
- IC50 (Mus musculus [2]): 24 nM
- Ki [3]: > 1000 nM
- Ki [4]: 4.6 nM
- Ki (Mu-type opioid receptor): 18 nM

SMILES: O=C1[C@@H]2Oc3c(O)ccc4c3C23CCN(CC2CC2)C(C4)[C@]3(O)C[C@@]12CCc1ccccc1C2 (stereo not given in full)
- Max response (Cavia porcellus [5]): 16%
- Max response (Mus musculus [6]): 3%
- Ki [3]: 147 nM
- Ki [4]: 0.0041 nM
- Ki (Mu-type opioid receptor): 0.72 nM

SMILES: CN1CC[C@]23c4c5ccc(O)c4O[C@H]2C(=O)C2(Cc4ccccc4C2)C[C@@]3(O)[C@H]1C5 [SPIROINDANYLOXYMORPHONE]
- Max response (Cavia porcellus [5]): 55%
- IC50 (Mus musculus [2]): 22 nM
- Ki [3]: > 3000 nM
- Ki [4]: 2.8 nM
- Ki (Mu-type opioid receptor): 14 nM

SMILES: O=C1[C@@H]2Oc3c(O)ccc4c3[C@@]23CCN(CC2CC2)[C@H](C4)[C@]3(O)CC12Cc1ccccc1C2
- Max response (Cavia porcellus [5]): 16%
- Max response (Mus musculus [6]): 8%
- Ki [3]: > 3000 nM
- Ki [4]: 0.25 nM
- Ki (Mu-type opioid receptor): 1.5 nM

SMILES: CN1CCC23c4c5ccc(O)c4O[C@H]2C(=O)[C@]2(CCc4ccccc4C2)C[C@@]3(O)C1C5 (stereo not given in full)
- IC50 (Cavia porcellus [1]): 629 nM
- IC50 (Mus musculus [2]): 28 nM
- Ki [3]: > 3000 nM
- Ki [4]: 9.3 nM
- Ki (Mu-type opioid receptor): 28 nM

SMILES: O=C1[C@@H]2Oc3c(O)ccc4c3C23CCN(CC2CC2)C(C4)[C@]3(O)C[C@]12CCc1ccccc1C2 (stereo not given in full)
- Max response (Cavia porcellus [5]): 2%
- Max response (Mus musculus [6]): 4%
- Ki [3]: > 1000 nM
- Ki [4]: 0.0019 nM
- Ki (Mu-type opioid receptor): 0.38 nM

SMILES: CN1CCC23c4c5ccc(O)c4O[C@H]2C(=O)[C@]2(CCc4ccccc4C2)C[C@H]3C1C5 (stereo not given in full)
- IC50 (Cavia porcellus [1]): 107 nM
- Max response (Mus musculus [6]): 17%
- Ki [3]: > 1000 nM
- Ki [4]: 182 nM
- Ki (Mu-type opioid receptor): 119 nM

SMILES: CN1CCC23c4c5ccc(O)c4O[C@H]2C(=O)[C@@]2(CCc4ccccc4C2)C[C@H]3C1C5 (stereo not given in full)
- IC50 (Cavia porcellus [1]): 130 nM
- Max response (Mus musculus [6]): 42%
- Ki [3]: 88 nM
- Ki [4]: 8.3 nM
- Ki (Mu-type opioid receptor): 2.8 nM
